TCR-CD3 inh: inhibitors of human TCR-CD3 interaction, primary screen, biochemical, fluorescence, TAMRA-labeled TCR probe. T-cell receptor (TCR). inhibition, % at 9.4 µM. hit rate 0.37% among 360,000; in the data active means inhibition above about 19%;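 further: recombinant mutant TCR 2C K166C tagged with TAMRA read by polarization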
Tn6 DDE FP: inhibitors of Tn6 peptide binding to fibrin DD(E), primary screen, biochemical, fluorescence polarization, human fibrin, Tn6 probe | Fibrin DD(E) TRITC-Tn6 fluorescence polarization displacement | inhibition, % at 8.3 µM | hit rate 0.21% among 370,000 | AID 720509, 2013;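 active means inhibition above a per-campaign cutoff: mean of compounds within control limits plus 3 SD, cut at about 15% in these data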
DDE Tn7 FP inh: inhibitors of Tn7 peptide binding to fibrin DD(E), primary screen, biochemical, fluorescence polarization, human fibrin, Tn7 probe; FP displacement of FITC-Tn7 peptide from fibrin DD(E); 0% = median of compound wells per plate; Fibrinogen beta chain (Homo sapiens), P02675; inhibition, % at 8.3 µM; hit rate 0.13% among 370,000;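 active means inhibition above the mean of compounds falling within the control limits plus 3 SD of them, cut at about 14% in these data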
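Assay system: human fibrin DD(E) protein / Input: 2 µM fibrin DD(E) / Benchmarks: high control of 10 µM Aha-Tn7 peptide / Measured by: fluorescence polarization of the labelled Tn7 tracer / Medium: Tris buffer with calcium and detergent, pH 7.8 / Timing: 10 min compound pre-incubation, 3 h probe incubation at room temperature / Repeats: one replicate per compound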
HTRA1 inh: HTRA1 serine protease inhibitors, primary screen, biochemical, fluorescence polarization, HTS | hit rate 0.5% among 340,000 | recombinant HTRA1, FP-rhodamine activity-based probe | inhibition, % at 5.96 µM | Q92743; in the data active means inhibition above about 36%
Target sequence (Q92743 whole entry, looked up): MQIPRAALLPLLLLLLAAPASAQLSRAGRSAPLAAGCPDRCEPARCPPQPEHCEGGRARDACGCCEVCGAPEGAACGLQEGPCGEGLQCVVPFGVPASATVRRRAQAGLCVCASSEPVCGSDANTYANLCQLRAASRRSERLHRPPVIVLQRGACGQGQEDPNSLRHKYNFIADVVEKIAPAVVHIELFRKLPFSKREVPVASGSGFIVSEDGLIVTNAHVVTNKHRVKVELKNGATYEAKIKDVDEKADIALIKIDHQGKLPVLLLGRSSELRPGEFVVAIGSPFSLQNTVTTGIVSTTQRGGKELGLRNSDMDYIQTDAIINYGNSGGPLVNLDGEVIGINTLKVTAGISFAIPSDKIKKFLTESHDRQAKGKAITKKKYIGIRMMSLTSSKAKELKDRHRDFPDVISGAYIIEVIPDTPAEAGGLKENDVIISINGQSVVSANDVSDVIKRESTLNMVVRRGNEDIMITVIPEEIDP
ABHD4 inh: ABHD4 inhibitors, primary screen, biochemical, fluorescence polarization, mouse. AID 720543, 2013. inhibition, % at 8.92 µM. purified mABHD4, FP-Rh probe fluorescence polarization. hit rate 0.54% among 370,000. (Lyso)-N-acylphosphatidylethanolamine lipase (Mus musculus), Q8VD66;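 active means inhibition exceeding the mean over every tested compound plus 3 SD, cut at about 30% in these data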
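Doses – 8.92 µM, single dose · Material – wild-type mouse ABHD4 protein · Replication – single well per compound (singlicate) · Measure – percent inhibition of probe binding, normalized to plate controls · Schedule – 45 min compound pre-incubation plus 60 min probe step, 25 °C · Detection – fluorescence polarization with parallel and perpendicular emission, 525/598 nm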
SIAE inh: human SIAE inhibitors, primary screen, biochemical, fluorescence polarization, FP-Rh probe, 1536-well HTS; SIAE FP-Rh probe binding; inhibition, % at 9.66 µM; hit rate 0.69% among 370,000;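 active means inhibition above a cutoff: mean of compounds within the control limits plus 3 SD of those, cut at about 17% in these data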
SIAE inh conf: human SIAE inhibitors, retest, confirmation, biochemical, fluorescence polarization, FP-Rh probe, triplicate. shares compounds with SIAE inh. SIAE FP-Rh activity-based probe. inhibition, % at 9.66 µM. hit rate 13% among 2,300. AID 1117263, 2014;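 active means mean inhibition of the replicates above the hit cutoff set in the primary screen, cut at about 17% in these data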;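 further: inhibitors lower polarization as more probe stays unbound to SIAE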
Hits are given with their value; – = inactive; · = no result given. The list is not random: actives were taken first. Their share in the collection is about 1.8%.

SMILES	TCR-CD3 inh	Tn6 DDE FP	DDE Tn7 FP inh	HTRA1 inh	ABHD4 inh	SIAE inh	SIAE inh conf
CC12CCC(=O)N1C(C(=O)N1CCN(c3cccc(Cl)c3)CC1)CS2 (stereo not drawn)	–	–	–	–	–	–	·
CCCC(=O)OC12CCCN(C1)/C(=C/c1ccc(OC)cc1)C2 (stereo not drawn)	·	–	–	·	–	–	·
O=[N+]([O-])c1c(Nc2ccccc2O)ccc2nonc12	–	–	–	–	–	–	·
CC(=O)c1cccc(S(=O)(=O)N2CCC(C(=O)O)CC2)c1	–	–	–	–	–	–	·
Clc1ccc(N2COC3c4cccc5cccc(c45)C32)cc1 (stereo not drawn)	–	–	–	–	–	–	·
CC(CC(=O)N1CCN(S(=O)(=O)c2ccc(Cl)cc2)CC1)n1cncn1 (stereo not drawn)	–	–	–	–	–	18	–
O=C(Nc1cccc(-c2csc(Nc3ccc(Cl)cc3)n2)c1)c1cc([N+](=O)[O-])cc(C(F)(F)F)c1	–	–	–	–	–	29	–
Oc1ccc(NC(=S)N=Nc2c(O)[nH]c3ccccc23)cc1	–	–	–	–	–	18.9	–
Cc1ccc(NC(=O)c2ccc(S(=O)(=O)N3CCCC3)cc2)nc1	–	–	–	–	–	–	·
Cc1ccc(S(=O)(=O)N2CCC(NC(=O)C3CCCCC3)CC2)cc1	–	–	–	–	–	–	·
O=c1oc2ccccc2cc1-c1nc2c(s1)CCc1ccccc1-2	–	–	–	–	–	–	·
O=C(NCC1CCCO1)c1nnc(Cc2ccc(F)cc2)o1 (stereo not drawn)	–	–	–	–	–	18	–
CN(C)C(=O)c1ccc(N=Nc2c(O)c3ccccc3[nH]c2=O)cc1	–	–	–	–	–	–	·
S=C(NNc1ccnc2cc(Cl)ccc12)Nc1ccccc1Cl	–	–	–	–	–	24.4	20.5
COc1ccc(C2CC(=O)Nc3ccccc3S2(=O)=O)cc1OC (stereo not drawn)	–	–	–	–	–	18	–
Nc1cccc(C2=Nc3cccc4cccc(c34)N2)c1	–	–	–	–	–	44.6	–
COc1cc(/C=N/NC(=O)c2ccc(CSc3nc4ccccc4[nH]3)cc2)ccc1O	–	–	–	·	–	18.6	–
CC1CCC/C(=N/NC(=O)c2ccccc2-n2cccc2)C1 (stereo not drawn)	–	–	–	–	–	42.4	–
Cc1ccc(S(=O)(=O)NC(=O)C2(C)CCN2C(=O)c2ccccc2)nc1 (stereo not drawn)	–	–	–	·	–	–	·
O=S1(=O)CC(N2CCN(c3ccccn3)CC2)CN1C1CCCCC1 (stereo not drawn)	–	–	–	·	–	–	·
O=C(NC1CCCC1)C(c1ccncc1)N(CC1CCCO1)C(=O)Cn1nnc(-c2cccs2)n1 (stereo not drawn)	–	–	–	–	–	–	·
O=C(Nc1nc(OCCN2CCCC2=O)cnc1/C=C\c1ccccc1)c1cc2ccccc2s1	–	–	–	·	–	–	·
CC(C)(C)c1ccc(-c2nnc(SCC(=O)Nc3ccc(S(=O)(=O)Nc4nccs4)cc3)n2Cc2ccco2)cc1	·	–	–	·	–	–	·
COC(=O)Cc1ccc(OC2(C)CCN(Cc3ccccc3)C2)cc1 (stereo not drawn)	–	–	–	·	–	–	·
COc1ccc(N(CC(=O)NC2CCCC2)C(=O)Cn2nnc(-c3ccc(C)o3)n2)cc1	–	–	–	–	–	18	–
SMILES	TCR-CD3 inh	Tn6 DDE FP	DDE Tn7 FP inh	HTRA1 inh	ABHD4 inh	SIAE inh	SIAE inh conf
Cc1ccccc1NC(=O)N(C)[C@H]1C[C@H]2c3[nH]c4c(-c5ccccc5)cccc4c3CCN2C(=O)[C@H]1[C@H](C)O	–	–	–	·	–	–	·
O=C(Nc1cccc(-c2csc(Nc3ccccc3)n2)c1)c1cc([N+](=O)[O-])cc(C(F)(F)F)c1	–	–	–	–	–	32	–
O=[N+]([O-])c1ccc(-c2ccc(/C=N/O)o2)cc1	–	–	–	·	–	25.2	–
CCC(C)[C@H](NC(=O)[C@H](Cc1ccccc1)n1c(=O)[nH]c2ccccc2c1=O)C(=O)N1CCC[C@@H]1C(=O)O (stereo partly drawn)	–	–	–	–	–	–	·
COc1ccc(CNC(=O)Cn2ccc3cc(S(=O)(=O)N4CCCC4)ccc32)cc1OC	–	–	–	–	–	–	·
CCOc1ccc(C2C(C(=O)OC)=CN(C(C)c3ccccc3)C=C2C(=O)OC)cc1 (stereo not drawn)	–	–	–	–	–	18.3	–
CCc1ccccc1N(C)S(=O)(=O)c1cc(-c2cc(C)no2)ccc1OC	–	–	–	–	–	–	·
N=c1n(CCN2CCCCC2)c2ccccc2n1CC(O)c1ccc(Cl)c(Cl)c1 (stereo not drawn)	–	–	–	–	–	–	·
Cn1c2ccccc2c2cc(/C=N/NC(=O)c3ccc(N)cc3)ccc21	–	–	–	–	–	24	–
Cc1ccc(CN(C)C[C@H]2OCc3cnnn3CCCC(=O)N([C@H](C)CO)C[C@@H]2C)cc1	–	–	–	·	–	–	·
NNC(=O)c1sc2nc(N3CCOCC3)c3c(c2c1N)CCCC3	–	–	–	·	–	17.9	–
O=C(Nc1cccc(-c2csc(Nc3ccc(Cl)cc3)n2)c1)c1cccc(C(F)(F)F)c1	–	–	–	–	–	–	·
Nc1nonc1-n1nnc(C(=O)N/N=C/c2ccc(OCc3ccccc3)cc2)c1CN1CCCCC1	–	–	–	–	–	–	·
CCC(CC)C(=O)NCCc1ccc(OC)cc1	–	–	–	–	–	17.3	–
O=[N+]([O-])c1ccc(NN=Cc2cccc3ccccc23)cc1	–	–	–	–	–	–	·
COc1ccc(C2=Nc3cccc4cccc(c34)N2)cc1	–	–	–	–	–	25.9	–
N=c1n(CCN2CCCCC2)c2ccccc2n1CC(O)c1cccc(Br)c1 (stereo not drawn)	–	–	–	–	–	33.0	–
C=CC(=O)N1CCCC(Nc2nc(Nc3ccc(N(C)C(=O)CC)cc3C)nc3nc[nH]c23)C1 (stereo not drawn)	–	–	–	–	–	–	·
Nc1ccc(C(=O)N/N=C/c2cn(Cc3ccccc3F)c3ccccc23)cc1	–	–	–	–	–	20	–
O=C1c2cc(Cl)ccc2-c2c(O)cc(Cl)cc21	–	–	–	–	–	–	·

Bioassay records: PubChem, The Scripps Research Institute Molecular Screening Center
